This is a sample that favours compounds with a hit; in the whole collection about 6.6% have one here.
Fibroblast inh = blocks proliferation of human lung fibroblasts. LL 47 human lung fibroblast viability, ATP luminescence; hits give low values. viability, % at 10 µM. 1.1% of 85,000 active;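 active = viability at or below 50% in the single dose screen; inactive = viability above 50%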;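 also: compound exposure lasted 72 h before the ATP readout; 100% = median luminescence of untreated cell-only wells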
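Material: Human LL 47 lung fibroblast cells | Input: 1,150 cells/well | Buffer or medium: IMEM plus 15% FBS | Compound dosing: 0.1% DMSO in all compound wells | Times: Overnight cell rest, 72 h compound treatment at 37 °C | Signal: CellTiter-Glo luminescence measuring cellular ATP | Measure: % viability versus median cells-only luminescence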
Jurkat tox 60K = cytotoxicity toward Jurkat cells | 1.2% of 56,000 active | Jurkat E6.1 viability, ATP luminescence, 48 h | inhibition, % at 4 µM | AID 463;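 active = inhibition above the mean inhibition of all tested compounds plus 3 SD, cut at about 28% in these data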
H69AR inhibit = blocks growth of human H69AR lung tumor cells; 6% of 85,000 active; viability, % at 10 µM; AID 598; H69AR lung tumor viability, ATP luminescence, 72 h; hits give low values;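 active = viability at or below 40%; inactive = viability above 40%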;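 also: multidrug resistant small cell line overexpressing MRP-1 efflux transporter; 100% = mean luminescence of untreated control wells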
HUVEC prolif 384 = inhibitors of human endothelial cell proliferation; HUVEC proliferation, CellTiter-Glo luminescence, 72 h; hits give low values; viability, % at 10 µM (by protocol); 1.1% of 86,000 active; AID 648;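 active = viability at or below 30%; inactive = viability above 30%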;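 also: 100% = median luminescence of DMSO-only cell control wells on each plate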
* hit, by the source's call; / = not tested or not shown.

SMILES	Fibroblast inh	Jurkat tox 60K	H69AR inhibit	HUVEC prolif 384
N=c1sc2ccccc2n1-c1ccccc1	100	/	31*	94
CC(C)C1Cc2c(sc3[nH]c(=S)n(Cc4ccccc4)c(=O)c23)CO1 (centres undefined)	69	/	25*	7.0*
COc1ccccc1N1CCN(Cc2nc(N)nc(Nc3ccc(C)cc3)n2)CC1	91	1	3.0*	86
COc1ccc(OC)c2[nH]c(=O)c(CCNC(=O)CC(C)C)cc12	91	-6	92	87
N#CCN1CCN(CCC(=O)Nc2ccc(OCc3ccccc3)cc2)CC1	101	/	108	87
Cc1cc(C)c2nc(C(F)(F)F)nc(NCCCN3CCOCC3)c2c1	51	/	8.9*	6.4*
Cc1ccc(C2Oc3ccccc3C3=C2C(c2cccs2)n2ncnc2N3)cc1 (centres undefined)	44*	/	18*	66
Cc1onc(-c2ccccc2Cl)c1C(=O)NCCn1c(C)cc2ccccc21	/	6	/	/
O=C(NNC(=O)c1ccc([N+](=O)[O-])o1)c1ccccc1	43*	/	50	107
CCCSc1ccc2nc(NC(=O)OC)[nH]c2c1	53	/	20*	45
O=C1CN(c2nc3ccccc3n3cnnc23)CC(=O)N1CCc1ccccc1	112	3	103	104
Brc1ccc(C2=Nn3c(nnc3-c3cccnc3)SC2)s1	98	-5	100	92
CC(C)(C)C(=O)/C=C(N)/C=C/c1ccccc1	94	8	87	110
CCc1c(C)nc2ncnn2c1N1CCC(C(=O)Nc2cccc(C(C)=O)c2)CC1	81	-2	67	84
CC1(C)Cc2c(C#N)c(SCC(=O)c3ccccc3)nc(N3CCOCC3)c2CO1	48*	0	48	66
Cc1cc(NC(=O)CCCS(=O)(=O)c2nc(-c3cccs3)cc(C(F)(F)F)n2)no1	/	100*	/	/
Cc1ccc(S(=O)(=O)c2c(C)nn(C(C)(C)C)c2OC(=O)C(C)(C)C)cc1	96	-7	95	89
CC(C)(C)NC(=O)COC(=O)Cc1ccc(Cl)cc1	103	/	106	105
O=S(=O)(CCN(CCS(=O)(=O)C(F)(F)F)CC1CCCO1)C(F)(F)F (centres undefined)	44*	13	98	93
COC(=O)c1[nH]c2cc(C)ccc2c1NC(=O)CN1CCN(C(=O)c2ccco2)CC1	87	-6	62	84
CCc1ccc(C2C(C#N)=C(N)C(C#N)(C#N)C3=CCC(C(C)(C)C)CC32)cc1 (centres undefined)	64	/	79	2.3*
CC(C)CNC(=O)CSc1nc(-c2cccs2)cc(C(F)(F)F)n1	101	/	95	100
COc1cc(N=c2ssnc2Cl)c(OC)cc1Cl	44*	/	1.1*	85
O=C(/C=C/c1ccco1)NC(=S)NNC(=O)c1ccco1	92	/	62	28*
CCN(C(=O)c1cc2cc(OC)ccc2oc1=O)c1ccccc1	95	1	88	101
SMILES	Fibroblast inh	Jurkat tox 60K	H69AR inhibit	HUVEC prolif 384
CC(C)CC(OC(=O)c1ccco1)C(=O)NC1CCCCC1 (centres undefined)	/	-7	/	/
COc1ccccc1N1CCN(C(=O)c2c(-c3ccccc3)noc2C)CC1	/	88*	/	/
COc1ccc(NS(=O)(=O)c2cc(OC)ccc2NC(=O)c2cc(C)oc2C)cc1	67	94*	21*	56
COC(=O)c1ccc2c(=O)n(CC3CCCO3)c(SCC(=O)Nc3ccccc3Cl)nc2c1 (centres undefined)	80	/	8.2*	47
COC(=O)c1sccc1NC(=O)CSc1nnnn1-c1ccccc1C	109	/	68	87
CCc1cc2c(=O)n(Cc3ccco3)c(SCC(=O)N3CCCc4ccccc43)nc2s1	89	2	102	90
COc1ccc(C)cc1NC(=O)C(CCS(C)(=O)=O)NC(C)=O (centres undefined)	93	/	101	92
O=C(OCCN1C(=O)c2ccccc2C1=O)C1CCN(S(=O)(=O)c2cccs2)CC1	125	/	106	101
CCOC(=O)c1c(C)[nH]c(C(=O)CN2C(=O)NC(CC)(c3ccccc3)C2=O)c1C (centres undefined)	94	-2	37*	100
CC(C)Oc1ccc(C(=O)NC2(C(F)(F)F)N=C3SCCN3C2=O)cc1 (centres undefined)	100	/	90	112
Cc1ccccc1CS(=O)(=O)c1cnc2ccccc2n1	76	/	16*	74

Screening results: PubChem BioAssay, several laboratories
